By EC50 is commonly meant the concentration at which the effect is half-maximal. A word on the half-life: it is the time needed for the level to fall by half in the phase considered. The term Ki denotes the dissociation constant of the complex between target and ligand, obtained from inhibition or displacement. A lower Ki goes with tighter binding.

This is an account of results in ChEMBL document CHEMBL5233202, “Metabolically stable apelin-analogues, incorporating cyclohexylalanine and homoarginine, as potent apelin receptor activators” (RSC Med Chem, 2021).

Data set [1] has as its target T1, Apelin receptor (Homo sapiens, UniProt P35414).
T1 sequence (P35414 whole entry): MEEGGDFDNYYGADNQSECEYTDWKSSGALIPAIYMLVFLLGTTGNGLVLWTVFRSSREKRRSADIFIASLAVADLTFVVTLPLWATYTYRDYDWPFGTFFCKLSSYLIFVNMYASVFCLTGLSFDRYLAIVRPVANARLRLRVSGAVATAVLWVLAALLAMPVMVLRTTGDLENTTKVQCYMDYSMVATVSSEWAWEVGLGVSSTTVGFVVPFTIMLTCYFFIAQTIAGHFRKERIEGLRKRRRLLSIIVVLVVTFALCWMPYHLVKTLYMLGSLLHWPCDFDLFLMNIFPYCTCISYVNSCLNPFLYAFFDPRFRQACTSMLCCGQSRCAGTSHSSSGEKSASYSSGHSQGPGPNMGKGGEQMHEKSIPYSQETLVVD
As to the kind of experiment: Activation of recombinant human APJ receptor expressed in rat Chem-5 cells assessed as increase in Ca2+ mobilization by FLIPR Calcium 6-QF fluorescent dye based assay. Type of data set: cell-based. The method, boiled down:
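Frozen Chem-5 cells stably expressing human APJ, thawed per supplier protocol, loaded 1 h with Calcium 6-QF dye in HBSS/20 mM HEPES/0.2% DMSO/2.5 mM probenecid, pH 7.6. Cells washed three times and rested 10 min, then read on FLIPR. Agonist response taken as maximum fluorescence change over baseline. pEC50 from four-parameter logistic fit; triplicates.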
For orientation: Calcium assays in cells follow changes in intracellular calcium, usually with a dye or a luminescent sensor.

The target of data set [2] is T2, Neprilysin (Homo sapiens, UniProt P08473). Nature of the data set: Proteolytic stability assessed as recombinant human NEP-mediated compound degradation by measuring half life incubated for 24 hrs by LC-MS analysis. Type of data set: ADME. To be noted: 24 h.
Data set [3] can be described thus: Stability in human plasma assessed as half life at 1 mM measured for 24 hrs by LC-MS analysis. Type of data set: ADME, cell-free. The method, boiled down: (§1)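 Plasma (20 μL, human or murine) prewarmed to 37 °C, then 5 μL of 1 mM peptide added and incubated at 37 °C. Samples quenched at 1, 3, 6 and 24 h with 6 M GuHCl/80% ACN and Dans-YVG internal standard, centrifuged, solid-phase extracted and analyzed by LC-MS. Peptide/standard peak-area ratio normalized to 0 h; triplicates.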

Data set [4] can be described thus: Protein binding in pooled human plasma at 100 uM incubated for 3 hrs by equilibrium dialysis method. To be noted: read-out: PPB (converted). Type of data set: ADME, cell-free. The method, boiled down: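 Equilibrium dialysis. DMSO stock (1 mM) diluted to 100 μM final in 55% pooled human plasma stabilized with EDTA and MLN-4760, dialyzed against PBS pH 7.4 at 37 °C, 120 rpm, 3 h. Retentate diluted with PBS and dialysate with plasma, then quenched with 10% TFA/acetonitrile. Dans-YVG internal standard added, centrifuged, LC-MS.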
In general terms: In equilibrium dialysis free small molecules cross a membrane that holds back macromolecules.

In data set [5] the test system is Mus musculus. Nature of the data set: Hypotensive effect in anesthetized wild type mouse assessed as total time duration of hypotensive effect at 1.4 uM/Kg, iv administered via right jugular vein measured for 60 mins. The format is functional. As to conditions: 1 h. In outline: (§2)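 Anesthetized mice received peptide at 1.4 μM kg−1 body weight, or equal-volume saline, by injection into the right jugular vein (n = 3). HR, MABP, SBP and DBP were recorded from blood pressure traces and reported as mean ± S.E.M.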

In data set [6] the test system is Mus musculus. As to the kind of experiment: Hypotensive effect in anesthetized wild type mouse assessed as change in mean arterial blood pressure at 1.4 uM/Kg, iv administered via right jugular vein measured for 60 mins. The format is functional. As to conditions: 1 h. The method, boiled down:
as §2

Data set [7] addresses T2, Neprilysin. As to the kind of experiment: Proteolytic stability assessed as recombinant human NEP-mediated compound degradation incubated for 24 hrs by LC-MS analysis. Type of data set: ADME. The method, boiled down:
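Recombinant human NEP diluted to 2 ng μL−1 in NEP-B buffer and preincubated 10 min at 37 °C. Peptide (1 mM aqueous solution) added and incubated at 37 °C. Aliquots taken at 0, 2, 10, 20 and 48 h, quenched and quantified by LC-MS; triplicate per time point.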

Data set [8] can be described thus: Stability in mouse plasma assessed as half life at 1 mM measured for 24 hrs by LC-MS analysis. The format is ADME, cell-free. The method, boiled down:
as §1

For data set [9], the target named is T3, Apelin receptor (Rattus norvegicus, UniProt Q9JHG3).
T3 sequence (Q9JHG3 whole entry): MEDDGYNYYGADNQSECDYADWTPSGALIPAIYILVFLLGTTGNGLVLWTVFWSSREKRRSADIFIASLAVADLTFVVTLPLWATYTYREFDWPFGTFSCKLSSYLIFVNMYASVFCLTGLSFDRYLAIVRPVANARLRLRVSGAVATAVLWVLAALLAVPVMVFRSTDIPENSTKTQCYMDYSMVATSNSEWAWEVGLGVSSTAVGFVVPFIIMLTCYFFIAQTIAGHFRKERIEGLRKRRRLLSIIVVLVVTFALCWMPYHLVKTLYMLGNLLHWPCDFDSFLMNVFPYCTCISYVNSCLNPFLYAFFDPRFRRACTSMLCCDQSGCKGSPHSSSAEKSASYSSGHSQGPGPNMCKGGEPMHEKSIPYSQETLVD
Nature of the data set: Displacement of [125I]-pyr-1-apelin-13 from EGFP tagged rat apelin receptor expressed in CHO cell membrane incubated for 3 hrs by gamma counter analysis. The format is cell membranes. In outline: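 Crude membranes (1 μg/assay) from CHO cells stably expressing wild-type rat APJ-EGFP, incubated 3 h at 20 °C with 0.2 nM [125I]-pyr-1-apelin-13 (Lys8 Bolton–Hunter monoiodinated) and competitor at various concentrations. Binding buffer: 50 mM HEPES, 5 mM MgCl2, 1% BSA, pH 7.5. Quenched with cold buffer, GF/C filtered and washed, gamma counted; triplicates.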
(In general: In a radioligand displacement assay an active substance lowers the binding of a labelled ligand.)

Non-standard residues stand in square brackets, D forms with d. Residues, ends and D or L forms follow the SMILES beside them. Phe(4-Br) = N[C@@H](Cc1ccc(Br)cc1)C(=O)O; NMeCha = CN[C@@H](CC1CCCCC1)C(=O)O; hArg = N=C(N)NCCCC[C@H](N)C(=O)O; NMeL = CN[C@@H](CC(C)C)C(=O)O; Nle = CCCC[C@H](N)C(=O)O; Aib = CC(C)(N)C(=O)O

T2 sequence (P08473 whole entry): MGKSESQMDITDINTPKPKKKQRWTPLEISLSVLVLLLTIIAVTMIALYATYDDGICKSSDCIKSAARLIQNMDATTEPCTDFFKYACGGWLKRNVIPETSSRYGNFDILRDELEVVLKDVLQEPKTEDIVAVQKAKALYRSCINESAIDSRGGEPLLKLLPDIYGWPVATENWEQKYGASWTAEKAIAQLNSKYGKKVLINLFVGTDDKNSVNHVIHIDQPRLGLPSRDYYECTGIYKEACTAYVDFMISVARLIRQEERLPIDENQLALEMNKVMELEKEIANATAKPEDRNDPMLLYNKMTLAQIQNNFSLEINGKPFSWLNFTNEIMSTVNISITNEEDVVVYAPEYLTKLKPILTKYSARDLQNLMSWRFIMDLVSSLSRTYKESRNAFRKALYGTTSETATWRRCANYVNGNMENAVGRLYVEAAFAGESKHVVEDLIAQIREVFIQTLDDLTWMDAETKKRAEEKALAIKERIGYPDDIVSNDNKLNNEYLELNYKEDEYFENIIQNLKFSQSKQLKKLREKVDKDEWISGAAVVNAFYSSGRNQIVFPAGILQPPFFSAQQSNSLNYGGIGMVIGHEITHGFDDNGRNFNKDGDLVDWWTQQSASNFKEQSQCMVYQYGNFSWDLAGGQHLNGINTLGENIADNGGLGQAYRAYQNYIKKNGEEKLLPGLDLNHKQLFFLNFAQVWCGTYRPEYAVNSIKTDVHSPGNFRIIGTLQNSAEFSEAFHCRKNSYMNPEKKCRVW

In the case of `CCCC[C@H](NC(=O)[C@@H]1CCCN1C(=O)CNC(=O)[C@H](CCCCN)NC(=O)[C@H](Cc1c[nH]cn1)NC(=O)[C@H](CO)NC(=O)[C@H](CC(C)C)NC(=O)[C@H](CCCNC(=N)N)NC(=O)[C@@H]1CCCN1C(=O)[C@H](CCCNC(=N)N)NC(=O)[C@H](CCC(N)=O)NC(=O)[C@H](CCCNC(=N)N)NC(=O)[C@H](CCCNC(=N)N)NC(=O)[C@H](Cc1ccccc1)NC(=O)[C@@H](N)CCCCN)C(=O)NC(C)(C)C(=O)N[C@@H](Cc1ccc(Br)cc1)C(=O)O` (H-KFRRQRPRLSHKGP[Nle][Aib][Phe(4-Br)]-OH), the EC50 at Apelin receptor [1] is 4.27 nM. Further, at Neprilysin [2], the t1/2 is 657 min. Further, the half-life at 1000 µM in [3] was 54 min. In addition, in data set [4], the fraction unbound at 3 h, 100 µM is 0.43. Also, in the data set on Mus musculus [5], the Time turned out to be 33 min. The Activity in the data set with Mus musculus [6] amounted to 10.24 mmHg.

Turning to `CCCC[C@H](NC(=O)[C@@H]1CCCN1C(=O)CNC(=O)[C@H](CCCCN)NC(=O)[C@H](Cc1c[nH]cn1)NC(=O)[C@H](CO)NC(=O)[C@H](CC1CCCCC1)N(C)C(=O)[C@H](CCCNC(=N)N)NC(=O)[C@@H]1CCCN1C(=O)[C@H](CCCNC(=N)N)NC(=O)[C@H](CCC(N)=O)NC(=O)[C@H](CCCNC(=N)N)NC(=O)[C@H](CCCNC(=N)N)NC(=O)[C@H](Cc1ccccc1)NC(=O)[C@@H](N)CCCCN)C(=O)NC(C)(C)C(=O)N[C@@H](Cc1ccc(Br)cc1)C(=O)O` (H-KFRRQRPR[NMeCha]SHKGP[Nle][Aib][Phe(4-Br)]-OH), at Apelin receptor [1], the EC50 is 16.2 nM. At Neprilysin [7], the Stability result is recorded as “Stable”. The figures for the half-life at 1000 µM in [8] and in [3] were 26.4 min and 174 min, respectively. The fraction unbound at 3 h, 100 µM in [4] is 0.32. Moreover, in the data set on Mus musculus [5], the Time amounted to 60 min. Besides, in the data set with Mus musculus [6], the Activity was 28.83 mmHg. The compound further had a Ki at Apelin receptor [9] of 2 nM.

`CCCC[C@H](NC(=O)[C@@H]1CCCN1C(=O)CNC(=O)[C@H](CCCCN)NC(=O)[C@H](Cc1c[nH]cn1)NC(=O)[C@H](CO)NC(=O)[C@H](CC1CCCCC1)N(C)C(=O)[C@H](CCCCNC(=N)N)NC(=O)[C@@H]1CCCN1C(=O)[C@H](CCCNC(=N)N)NC(=O)[C@H](CCC(N)=O)NC(=O)[C@H](CCCNC(=N)N)NC(=O)[C@H](CCCNC(=N)N)NC(=O)[C@H](Cc1ccccc1)NC(=O)[C@@H](N)CCCCN)C(=O)NC(C)(C)C(=O)N[C@@H](Cc1ccc(Br)cc1)C(=O)O` (H-KFRRQRP[hArg][NMeCha]SHKGP[Nle][Aib][Phe(4-Br)]-OH): the EC50 at Apelin receptor [1] is 72.4 nM. The Stability entry on Neprilysin [7] is given as “Stable”. In addition, the values for the half-life at 1000 µM in data set [8] and in data set [3] were 21.6 min and 205 min, respectively. Besides, the fraction unbound at 3 h, 100 µM in [4] was 0.31. The Time in the data set on Mus musculus [5] is reported as 60 min. Further, the Activity in the data set on Mus musculus [6] is 47.57 mmHg. At Apelin receptor [9], this compound gave a Ki of 0.646 nM.

Take `CCCC[C@H](NC(=O)[C@@H]1CCCN1C(=O)CNC(=O)[C@H](CCCCN)NC(=O)[C@H](Cc1c[nH]cn1)NC(=O)[C@H](CO)NC(=O)[C@H](CC(C)C)N(C)C(=O)[C@H](CCCCNC(=N)N)NC(=O)[C@@H]1CCCN1C(=O)[C@H](CCCNC(=N)N)NC(=O)[C@H](CCC(N)=O)NC(=O)[C@H](CCCNC(=N)N)NC(=O)[C@H](CCCNC(=N)N)NC(=O)[C@H](Cc1ccccc1)NC(=O)[C@@H](N)CCCCN)C(=O)NC(C)(C)C(=O)N[C@@H](Cc1ccc(Br)cc1)C(=O)O` (H-KFRRQRP[hArg][NMeL]SHKGP[Nle][Aib][Phe(4-Br)]-OH): the EC50 at Apelin receptor [1] is 275 nM. For the same compound, at Neprilysin [7], the Stability entry is reported as “Stable”. For the same compound, the half-life at 1000 µM in data set [8] is 22.8 min; in [3], 338 min. The Time in the data set with Mus musculus [5] is recorded as 60 min. Moreover, the Activity in the data set on Mus musculus [6] is listed as 34.69 mmHg. For the same compound, the affinity at Apelin receptor [9], expressed as Ki, was 1.41 nM.
